Measured values as given in ChEMBL document CHEMBL1833883, “Synthesis and antiangiogenic activity of new silybin galloyl esters” (J Med Chem, 2011).
Converted amounts (≈) assume the structure as drawn. The source made the active and inactive calls. The calls are words filed in the database; no cut-off is given here.

Tests used:
HUVEC [1] = experiment: Antiangiogenic activity in HUVEC assessed as inhibition of tube formation up to 75 uM after 6 hrs by Matrigel assay; assay type: functional, cell-based; settings: Homo sapiens
Summary of the method: (§1)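 Roughly 1 × 10⁴ HUVECs plated in EGM on polymerized Matrigel (9 mg/mL), with or without compound; 2-methoxyestradiol 10 μM as positive control. Three images per well taken at 40× magnification. Tube formation scored in a field of about 100 cells as (sprouting×1 + connected×2 + polygons×3)/total cells, and expressed as % of untreated control; p < 0.05 versus control.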

HUVEC [2] = experiment: Cytotoxicity against HUVEC assessed as cell viability after 16 hrs by MTT assay; assay type: cell-based; settings: Homo sapiens
Summary of the method: (§2)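 Confluent HUVECs on gelatin-coated wells treated with serial dilutions of compound in fresh EGM for 16 h (overnight, 16–20 h). MTT added in medium at 1 mg/mL, 3 h at 37 °C; formazan dissolved in 1% NH₃/DMSO and absorbance read at 540 nm. IC50 reported as mean ± SD of three independent experiments, each run in triplicate.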

HUVEC [3] = experiment: Cytotoxicity against HUVEC by LDH release assay; assay type: cell-based; settings: human
Summary of the method: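 Confluent HUVECs on gelatin-coated wells exposed overnight (16–20 h) to serial dilutions of compound in fresh EGM. Culture medium then sampled to measure LDH leakage.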

HUVEC [4] = experiment: Antiproliferative activity against HUVEC assessed as inhibition of cell growth after 3 days by MTT assay; assay type: functional, cell-based; settings: Homo sapiens, 72 h
Summary of the method: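 4 × 10³ HUVECs incubated with serial dilutions of compound for 3 days. MTT (5 mg/mL, 10 μL) added and incubated 3 h at 37 °C; formazan dissolved in 1% NH₃ in DMSO and read at 540 nm. IC50 reported as mean ± SD of three independent experiments, each run in triplicate.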

HUVEC [5] = experiment: Antiangiogenic activity in HUVEC assessed as inhibition of cell migration after 16 to 20 hrs by wound healing migration assay; assay type: functional; settings: Homo sapiens
Summary of the method: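 HUVECs (passages 2–6, isolated from umbilical cord by collagenase digestion, grown in EGM) as confluent monolayers; one 1-mm cell-free line scratched per well, cells washed twice with PBS, then given fresh EGM with or without compound. Wound photographed at time zero and after overnight (16–20 h) incubation at 37 °C. Minimal inhibitory concentration taken from reoccupation of the wound space.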

HUVEC [6] = experiment: Antiangiogenic activity in HUVEC assessed as inhibition of tube formation after 24 hrs by Matrigel assay; assay type: functional; settings: Homo sapiens
Summary of the method: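 Matrigel (9 mg/mL) polymerized at 37 °C for at least 30 min. About 1 × 10⁴ HUVECs seeded in EGM with or without compound; 2-methoxyestradiol 10 μM as positive control. After 24 h, the minimal inhibitory concentration was taken as the lowest concentration at which no tubular structures formed.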

HUVEC [7] = experiment: Antiangiogenic activity in HUVEC assessed as inhibition of tube formation at 10 uM after 6 hrs by Matrigel assay relative to control; assay type: functional; settings: Homo sapiens; summary of the method: as §1
HUVEC [8] = experiment: Antiangiogenic activity in HUVEC assessed as inhibition of tube formation after 6 hrs by Matrigel assay relative to control; assay type: functional, cell-based; settings: Homo sapiens; summary of the method: as §1
[9] = Cytotoxicity against HUVEC assessed as cell viability at concentration higher than IC50 after 16 hrs by MTT assay; assay type: cell-based; settings: human, HUVEC cells; read-out: Activity; summary of the method: as §2
[10] = Cytotoxicity against HUVEC assessed as cell viability at 100 uM after 16 hrs by MTT assay; assay type: cell-based; settings: human, HUVEC cells; read-out: Activity; summary of the method: as §2
HUVEC [11] = experiment: Antiangiogenic activity in HUVEC assessed as inhibition of tube formation at 50 uM after 6 hrs by Matrigel assay; assay type: functional, cell-based; settings: Homo sapiens
HUVEC [12] = experiment: Antiangiogenic activity in HUVEC assessed as inhibition of tube formation at 75 uM after 6 hrs by Matrigel assay; assay type: functional, cell-based; settings: Homo sapiens
HUVEC [13] = experiment: Antiangiogenic activity in HUVEC assessed as inhibition of tube formation at 20 uM after 6 hrs by Matrigel assay relative to control; assay type: functional; settings: Homo sapiens; summary of the method: as §1
HUVEC [14] = experiment: Antiangiogenic activity in HUVEC assessed as inhibition of tube formation at 30 uM after 6 hrs by Matrigel assay relative to control; assay type: functional; settings: Homo sapiens; summary of the method: as §1
HUVEC [15] = experiment: Antiangiogenic activity in HUVEC assessed as inhibition of tube formation at 10 uM after 6 hrs by Matrigel assay; assay type: functional, cell-based; settings: Homo sapiens; summary of the method: as §1

Compound | inhibition (HUVEC [1]) | IC50 (HUVEC [2]) [µM] | Activity (HUVEC [3]) | IC50 (HUVEC [4]) [µM] | MIC (HUVEC [5]) [µM] | MIC (HUVEC [6]) [µM] | inhibition at 10 µM (HUVEC [7]) [%] | inhibition (HUVEC [8]) | viability at 16 h [9] [%] | viability at 16 h, 100 µM [10] [%] | inhibition (HUVEC [11]) | inhibition (HUVEC [12]) | inhibition at 20 µM (HUVEC [13]) [%] | inhibition at 30 µM (HUVEC [14]) [%] | inhibition (HUVEC [15])
COc1cc(C2Oc3cc([C@H]4Oc5cc(O)cc(O)c5C(=O)[C@@H]4OC(=O)c4cc(O)c(O)c(O)c4)ccc3OC2CO)ccc1O (some centres undefined) | inactive | 65 | Non-toxic | 12.3 | 50 (≈ 31.7 µg/mL) | 75 (≈ 47.6 µg/mL) | – | – | – | – | – | – | – | – | –
COc1cc([C@@H]2Oc3cc([C@H]4Oc5cc(OC(=O)c6cc(O)c(O)c(O)c6)cc(O)c5C(=O)[C@@H]4O)ccc3O[C@H]2CO)ccc1O | – | 7.85 | Non-toxic | 4.29 | 10 (≈ 6.35 µg/mL) | – | 79.9 | Dose-dependent effect | 50 | 40 | Active | – | – | – | –
COc1cc(C2Oc3cc([C@H]4Oc5cc(O)cc(O)c5C(=O)[C@@H]4O)ccc3OC2CO)ccc1O (mixture of isomers) [SILIBININ] | – | 72.6 | Non-toxic | 9.99 | 50 | 75 | – | – | – | – | – | Active | – | – | –
COc1cc([C@H]2Oc3cc([C@H]4Oc5cc(OC(=O)c6cc(O)c(O)c(O)c6)cc(O)c5C(=O)[C@@H]4O)ccc3O[C@@H]2CO)ccc1O | – | 17.1 | Non-toxic | 6.06 | 10 (≈ 6.35 µg/mL) | – | 79.9 | Dose-dependent effect | 50 | 40 | Active | – | – | – | –
COc1cc(C2Oc3cc([C@H]4Oc5cc(O)cc(O)c5C(=O)[C@@H]4O)ccc3OC2COC(=O)c2cc(O)c(O)c(O)c2)ccc1O (some centres undefined) | – | 55 | Non-toxic | 11.6 | 20 (≈ 12.7 µg/mL) | 75 (≈ 47.6 µg/mL) | – | – | – | – | – | – | – | – | –
COc1cc([C@@H]2Oc3cc([C@H]4Oc5cc(O)cc(O)c5C(=O)[C@@H]4O)ccc3O[C@H]2CO)ccc1O [SILYBIN B] | – | 60.5 | Non-toxic | 6.49 | – | – | – | – | – | – | – | – | – | – | –
COc1cc(C2Oc3cc([C@H]4Oc5cc(O)cc(O)c5C(=O)[C@@H]4O)ccc3OC2CO)ccc1OC(=O)c1cc(O)c(O)c(O)c1 (some centres undefined) | – | 35.4 | Non-toxic | 10.3 | 20 (≈ 12.7 µg/mL) | 60 (≈ 38.1 µg/mL) | – | – | – | – | – | – | 94.5 | 49.5 | –
COc1cc([C@H]2Oc3cc([C@H]4Oc5cc(O)cc(O)c5C(=O)[C@@H]4O)ccc3O[C@@H]2CO)ccc1O [SILYBIN A] | – | 62.3 | Non-toxic | 8.83 | – | – | – | – | – | – | – | – | – | – | –
COc1cc2c(cc1O)CC[C@@H]1[C@@H]2CC[C@]2(C)[C@@H](O)CC[C@@H]12 | – | – | – | – | – | – | – | – | – | – | – | – | – | – | Active
COc1cc(C2Oc3cc([C@H]4Oc5cc(OC(=O)c6cc(O)c(O)c(O)c6)cc(O)c5C(=O)[C@@H]4O)ccc3OC2CO)ccc1O (some centres undefined) | – | 9.21 | Non-toxic | 4.75 | 10 (≈ 6.35 µg/mL) | 25 (≈ 15.9 µg/mL) | 79.9 | Dose-dependent effect | 50 | 40 | Active | – | – | – | –
